Active and inactive are the calls of the source. The calls are words filed in the database; no cut-off is given here.
Experiments:
[1] = system: SH-SY5Y; assay: Neuroprotective activity in human SH-SY5Y cells assessed as inhibition of CHP and TBHP-induced cell death at 10 uM incubated for 30 mins prior to challenge measured after 3 hrs by MTT assay; format: functional, cell-based
In short: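 SH-SY5Y human neuroblastoma cells pretreated with compound at 10 µM for 30 min, then exposed to cumene hydroperoxide (CHP) or tert-butyl hydroperoxide (TBHP) at 300 µM for 3 h. Viability read by MTT and expressed relative to untreated control set as 100%. Mean ± SEM, n = 3; ANOVA.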

[2] = system: SH-SY5Y; assay: Neuroprotective activity in MPP+-stimulated human SH-SY5Y cells assessed as cell survival at 30 uM measured 24 hrs after MPP+-challenge by MTT assay; format: functional; details: read-out: Survival
In short: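 SH-SY5Y neuroblastoma cells were co-treated with MPP+ (1 mM) and test compound (10–30 µM) for 24 h, with no pretreatment. Viability was read by MTT assay and given as percent of control without MPP+. Values are mean ± SEM, n = 4, compared by ANOVA.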

[3] = system: SH-SY5Y; assay: Neuroprotective activity in human SH-SY5Y cells assessed as inhibition of MPP+-induced cell death after 24 hrs by MTT assay; format: functional, cell-based
In short: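 SH-SY5Y neuroblastoma cells co-treated with MPP+ (1 mM) and compound (10–30 µM) at the same time for 24 h. MTT read-out, given as percent viability versus control without MPP+. Mean ± SEM, n = 4; ANOVA.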

[4] = Cytotoxicity against human SH-SY5Y cells assessed as cell viability at 300 uM by MTT assay; format: cell-based; details: read-out: Activity
In short: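 SH-SY5Y human neuroblastoma cells were exposed to cumene hydroperoxide (CHP) or tert-butyl hydroperoxide (TBHP) at 300 µM for 3 h. Viability was read by MTT assay and expressed relative to untreated control cultures set as 100%. Values are mean ± SEM, n = 3, compared by ANOVA.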

Row | SMILES | inhibition [1] | viability at 30 µM [2] | inhibition [3] | viability at 300 µM [4]
1 | CCCc1ccc(O)c(-c2ccc(O)c(CCC)c2)c1 | Active | 91% | Dose-dependent effect | –
2 | CC(C)(C)OO [TERT-BUTYL HYDROPEROXIDE] | – | – | – | 72%
3 | C=CCc1cc(-c2cc(CCC)ccc2O)ccc1O | Active | 83% | Dose-dependent effect | –
4 | C=CCc1cc(-c2cccc(O)c2CC=C)ccc1O | Active | 79% | Dose-dependent effect | –
5 | C=CCc1ccc(O)c(-c2ccc(O)c(CC=C)c2)c1 | Active | – | Dose-dependent effect | –
6 | CC(C)(OO)c1ccccc1 [CUMENE HYDROPEROXIDE] | – | – | – | 64%
7 | C=CCc1cc(-c2ccc(O)c(CC=C)c2)ccc1O | Active | – | Dose-dependent effect | –
8 | C=CCc1ccc(O)c(-c2ccc(O)c(CCC)c2)c1 | Active | 87% | Dose-dependent effect | –
9 | C#CCc1ccc(O)c(-c2ccc(O)c(CC=C)c2)c1 | Active | 80% | Dose-dependent effect | –
